Measured values: ChEMBL document CHEMBL4513216, “Probing the Open Global Health Chemical Diversity Library for Multistage-Active Starting Points for Next-Generation Antimalarials” (ACS Infect Dis, 2020)

Assay: Toxicity liver stage against HepG2, at 10uM
Type: cell-based
Set-up: test concentration 10 uM, cell line HepG2-A16-CD81EGFP
Conditions: human, HepG2-A16-CD81EGFP cells; read-out: INHIBITION
Summary of the method: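 Uninfected HepG2-A16-CD81EGFP cells, 3 × 10^3 per well, 1536-well, plated on prespotted compound at 10 μM final, parasite-free screening media added to match infected plates; puromycin 10 μM positive, DMSO 0.5% negative; run in parallel with 48 h PbLuc assay at 37 °C, 5% CO2; viability by CellTiter-Glo luminescence, normalized to controls.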

SMILES | cytotoxicity at 10 µM
O=C(COCC(F)(F)F)Nc1nncs1 | 5.79%
Cc1cccc(OC2CCN(C(=O)NCCn3ccnc3)CC2)c1C | 0.856%
Cc1ccc(CNC2(Cc3cc(CO)on3)COC2)o1 | 0.305%
CC(C)NC(=O)N[C@H]1C[C@@H](c2nc(-c3ccncc3)no2)N(C)C1 | -2.8%
CC(=O)N1N=C(c2ccco2)OC1C(=O)NCC(C)C (configuration not stated) | -5.31%
O=S1(=O)[C@@H](c2ccccc2)[C@H](CO)CN1c1ccccc1 | -5.41%
Cc1nn(-c2ncnc3[nH]cnc23)c2c1C(CC(C)C)CC(=O)N2 (configuration not stated) | 11.2%
Cc1ccc(NC(=O)CC2NC(N3CCc4ccccc43)=NC2=O)cc1 (configuration not stated) | 0.417%
Cc1cc(C)n(Cc2ccc(-c3noc(C(=O)NC[C@@H](C)O)n3)cc2)n1 | -9.62%
Cc1nn(-c2ncnc3[nH]cnc23)c2c1C(C(C)(C)C)CC(=O)N2 (configuration not stated) | 5.08%
O=C(c1cscn1)N1CCC2(CC1)CCN(S(=O)(=O)c1ccccc1)C2 | 10.5%
Cc1nc(NC(C)C)nc2c1CN(Cc1nccn1C)CC2 | 8.13%
CO[C@@H]1CC[C@H]2[C@H]1OCCN2S(=O)(=O)c1cn(C)cn1 | 5.32%
COCCN1CCC2(CC1)COc1ccccc1S(=O)(=O)N(C)C2 | -1.28%
COc1cc(N2CC[C@@H]3O[C@@H](C(=O)NC(C)C)C[C@@H]32)ncn1 | 7.66%
CN(C)Cc1cn2c(n1)CN(C1CCOC1)CC2 (configuration not stated) | 6.43%
CCOc1cc(=O)n2c(c1C(=O)OCc1ccc(F)cc1)CCCC2 | 3.51%
c1cncc(OCc2noc3c2CN(Cc2ccoc2)CC3)c1 | -8.33%
CCN(CC)C(=O)c1ccn(COc2ccc(F)cc2F)n1 | 7.61%
COc1cccc(CNC(=O)c2cc(C)nc(N3CCCC3)n2)c1 | 23.1%
CCn1ccc(NS(=O)(=O)c2cccc(CSC)c2)n1 | 10.4%
Cc1cc(C(F)(F)F)nn1C(C)C(=O)NN1CCOCC1 (configuration not stated) | -1.67%
CC1CCN(C(=O)C2CC(=O)N(c3cnn(C(C)C)c3)C2)CC1 (configuration not stated) | -0.343%

SMILES | cytotoxicity at 10 µM
Cn1ccc(C(=O)N2CCC(c3cc(CCO)n(C)n3)C2)n1 (configuration not stated) | -3.69%
Cc1ncsc1C(=O)N1CCC(c2ccc3c(NC(C)C)n[nH]c3n2)C1 (configuration not stated) | 4.42%
CC(=O)NCc1cncc(C2CCCN2C2CCOCC2)n1 (configuration not stated) | 2.15%
Cc1ncsc1CN1CCOC(C)(C(=O)N2CCOCC2)C1 (configuration not stated) | -1.95%
CNC(=O)C1(C)CN(c2nc(C)cc(C)n2)CCO1 (configuration not stated) | 7.92%
Cc1cc(Nc2ncccn2)nc(C2CCCN(CCO)C2)n1 (configuration not stated) | 1.09%
COc1cc2cc3c(nc2cc1OC)OCCN(Cc1cccs1)C3 | 11.4%
Cc1cnn(CC2CCN(CC(O)c3ccc(F)cc3)CC2)c1 (configuration not stated) | -0.237%
CCC(c1ccncc1)N(C)S(C)(=O)=O (configuration not stated) | -5.98%
Cn1cc(CNC2CCCOc3c(Cl)cccc32)cn1 (configuration not stated) | 10.7%
CCC1(CC)CC(=O)N(CC(O)c2cc(F)ccc2F)C1=O (configuration not stated) | -4.42%
O=C(NCCc1nncn1C1CC1)C1SCCc2ccccc21 (configuration not stated) | 2.48%
CCc1noc(CN(C)C2CCN(c3sccc3C#N)C2=O)n1 (configuration not stated) | 7.73%
COc1ccc(Cl)cc1CS(=O)(=O)Cc1nc(C2CC2)no1 | 3.43%
Cc1noc(C(C)Nc2ccc3oc(=O)[nH]c3c2)n1 (configuration not stated) | -2.27%
CC(C)S(=O)(=O)C(C)C(=O)NCc1ccccc1COc1ccccc1 (configuration not stated) | 12.1%
NC(=O)C1CCN(c2ncccc2C(=O)N2CCc3ccccc32)C1 (configuration not stated) | -5.78%
O=C(Nc1ccc2c(ccn2CCN2CCOCC2)c1)c1ccccn1 | 0.425%
CCS(=O)(=O)CC(=O)NC(c1ccccc1)C1CCCC1 (configuration not stated) | -137%
N#Cc1ncn(CCC(=O)Nc2ccccc2F)n1 | -150%
O=C(NCc1ccncc1)c1ccc(Cl)cc1F | 0.55%
O=C(Nc1cccc(CN2CCOC2=O)c1)N1CCCCCC1 | 18.6%
Cc1nccn1-c1cc(CNC(=O)CCNC(=O)OC(C)(C)C)ccn1 | -1.7%

SMILES | cytotoxicity at 10 µM
COc1ccccc1C1(CNc2ccc(C(=O)N(C)C)cn2)CC1 | -10.5%
CS(=O)(=O)CCCNC(=O)NC1CC(c2cccc(Cl)c2)C1 (configuration not stated) | -3.17%
CC(OCC(F)(F)F)C(=O)NCCN(C)C (configuration not stated) | -3.17%
O=C(C[S+]([O-])Cc1ccc(F)cc1Cl)N1CCc2sccc2C1 (configuration not stated) | -2.22%
CN(CCc1nccs1)C(=O)CC1(O)CCCCC1 | -6.16%
Cc1nccc(CNC(=O)N2CCN(Cc3ccccc3)C[C@H]2C)n1 | -128%
Cc1ccc(-n2nnnc2C2(NCc3ccco3)CCCC2)cc1 | 7.55%
COC(=O)CCC(=O)Nc1ccc(Br)c(C)n1 | 7.07%
Cc1cnn(C2CN(Cc3nnc(C4CC4)o3)C2)c1 | -6.49%
CCCN1CCCN(C(=O)C(CC)N2CCCC2=O)CC1 (configuration not stated) | -6.17%
CC(C)c1nc(CNc2ccc(CCO)cc2)cs1 | 20.1%
Cn1ccnc(Sc2ccccc2)c1=O | 0.483%
C[S+]([O-])c1nncn1CC(=O)c1cccc(Cl)c1 (configuration not stated) | -1.02%
Cc1cccc(NC(=O)[C@@H]2CCCN2CC(=O)N2CCCCCC2)n1 | 20.3%
CC(C)c1nc(CN(C)CC2CCN(CCO)CC2)no1 | -4.32%
CC(=O)N1CCN(CCNS(=O)(=O)c2ccc(C)c(F)c2)CC1 | -1.84%
COc1ccc(S(=O)(=O)N2C[C@@H]3CN(C)CCO[C@@H]3C2)cc1 | 1.82%
COc1nccc(N2CC[C@@H](N3CCN(C)CC3)[C@H](O)C2)c1C#N | -147%
CC1(c2ccccc2)CCCN(C(=O)c2ccn3nnnc3c2)C1 (configuration not stated) | 22.6%
Cc1nc(C)c(C)c(N2CCC3(CCN(C)C3)C2)n1 (configuration not stated) | -4.88%
COc1cccc([C@@H]2CCN(Cc3cccc(C)n3)C[C@H]2O)c1 | 2.22%
CNC(=O)C(C)(C)N(C)C(=O)c1cc(COc2ccccc2OC)[nH]n1 | -5.12%
CC(C)c1cc(C(=O)N[C@H]2CN(C3CCOCC3)C[C@@H]2C2CC2)no1 | 6.31%

SMILES | cytotoxicity at 10 µM
CC(NC1CCSCC1)c1ccccc1-n1cccn1 (configuration not stated) | -2.24%
COCCn1cncc1Cn1cccc(C(F)(F)F)c1=O | -19.2%
O=C1CN(CCCNS(=O)(=O)c2cccc(C(=O)NC3CC3)c2)CCN1 | -3.45%
CCN(C)S(=O)(=O)N1CCCC(CO)(CC=C(C)C)C1 (configuration not stated) | -3.41%
COC(=O)[C@@H]1C[C@H](NC(=O)Cn2c(=O)cc(C)c3ccccc32)CN1C | -3.44%
CC1(C)OC(=O)N(CCCC(=O)c2ccc(F)cc2)C1=O | -4.87%
CCc1noc(CN(C)Cc2cc3ccc(Cl)cc3[nH]c2=O)n1 | 4.92%
Cn1ccc2c(-c3cc(N4CCOCC4)ncn3)ccnc21 | 2.64%
CN(CCc1ncnn1C1Cc2ccccc2C1)C1CCS(=O)(=O)C1 (configuration not stated) | -3.54%
CCN(Cc1nccn1C)C(=O)c1ccc(NCc2cnn(C)c2)nc1 | 0.82%
Nc1ccc(C(=O)N2CCCC(C(=O)CCc3ccccc3)C2)cn1 (configuration not stated) | -7.98%
CN(C)S(=O)(=O)N1CC[C@]2(O)CCN(Cc3cccc(C#N)c3)C[C@@H]2C1 | -4.63%
O=C(CCCN1CCOCC1)N1CCCC(CO)(CC2CC2)C1 (configuration not stated) | -1.5%
CN(CC(=O)N1CC(C)(C)[C@](O)(C2CC2)C1)Cc1cccnc1 | -52%
COc1ccc(Oc2cncc(C3CCCN3C(C)=O)n2)cc1 (configuration not stated) | 2.86%
CCCc1noc(CN2CCN(c3nccs3)CC2)n1 | -3.43%
CC(Cn1cccn1)NC(=O)Nc1ccccn1 (configuration not stated) | 1.32%
CNc1nc(CNC(=O)Nc2ccc(SC)c(F)c2)cs1 | -5.75%
Cc1cc(CNc2cc(Cl)ccc2C)no1 | -7.01%
Cc1ccccc1OCC(=O)N1CCCC(CNS(C)(=O)=O)C1 (configuration not stated) | 2.07%
CCc1nccn1C1CCCN(C(=O)c2csc(C3CC3)n2)C1 (configuration not stated) | -9.39%
CN(C)c1ncccc1CNS(=O)(=O)c1ccccc1Cl | -15.3%
Cc1cnn(CC2CCCCN2C(=O)c2ccc(N(C)C)nc2)c1 (configuration not stated) | -13.2%

SMILES | cytotoxicity at 10 µM
Cc1nn(C)c(C)c1C1CCCN1C(=O)c1ccnc(N(C)C)c1 (configuration not stated) | -5.42%
CCc1nc(CN2CCCN(C(=O)c3cncnc3C)CC2)cs1 | -7.95%
CCn1cnnc1CNC(=O)N1CCOCC1 | 3.66%
Cc1nc(C2CCCN(C(=O)c3cccc4c3OCO4)C2)no1 (configuration not stated) | 3.39%
CCCc1ncc(C(=O)N2CCOC(c3nc(C)n[nH]3)C2)s1 (configuration not stated) | -0.12%
Cc1ccccc1CN1CCN(CC(=O)Nc2cccnc2)CC1 | -2.82%
CN(C)Cc1nn(C)c2c1CN(C(=O)c1ccc[nH]1)C2 | 9.22%
O=C1CC(c2ccncc2)C2(CCN(CC3CC3)CC2)N1 (configuration not stated) | 11.3%
O=S(=O)(C1CC1)N1CC[C@H](OCC2CC2)[C@@H]1Cc1cccnc1 | 8.13%
Cc1ccc(CN2CCc3ncnc(-c4ccncc4)c3CC2)o1 | -1.19%
O=C1NCC[C@]12CN(Cc1cccnc1)C[C@H]2c1ccccc1 | -137%
O=C(Nc1ccc(F)cc1)C(c1ccccc1)N1CCOCC1 (configuration not stated) | -3.84%
c1coc(CN2CCCn3c(CN4CCOCC4)nnc3C2)c1 | 4.86%
CC1c2ncc(CNC(=O)C3CC3)n2CCN1Cc1nccs1 (configuration not stated) | -5.43%
CC(C)Nc1nc2c(cc1C(=O)N(C)C)CCNCC2 | -4.99%
Cn1nc(Cn2cccn2)c2c1CN(C1CCOC1)C2 (configuration not stated) | 6.92%
Cc1ccsc1CN1C[C@@H]2COC[C@]2(COCC(=O)N(C)C)C1 | -4.55%
Cc1ccnc(N2C[C@H]3CC[C@@H](C2)N(CC2CCC2)C3=O)n1 | 11.4%
CN1CC2(CCC(C(=O)O)CC2)Oc2ccccc2C1=O (configuration not stated) | 2%
CCCSCC(=O)N1C[C@@H]2CC[C@H]1CN(c1ncccn1)C2 | 4.42%
